Measurements: paper PMC3662534 (Molecular cancer therapeutics, 2009)
“Also recorded” adds a separate entry of the source. Positions of bridges follow the written chain, without caps; N, C: chain ends. Non-standard residues stand in square brackets, D forms with d. Residues, ends and D or L forms follow the SMILES beside them. *: point of attachment. DTPA = O=C(O)CN(CCN(CC(=O)O)CC(=O)O)CCN(CC(=O)O)CC(=O)*; dPen = CC(C)(S)[C@@H](N)C(=O)O

Tests used:
[1] = biological target: human delta-opioid receptor (δOR) (Homo sapiens, UniProt P41143); details: saturation binding to δOR in CHO/MC4R/δOR cells
human delta-opioid receptor (δOR), sequence (P41143 whole entry): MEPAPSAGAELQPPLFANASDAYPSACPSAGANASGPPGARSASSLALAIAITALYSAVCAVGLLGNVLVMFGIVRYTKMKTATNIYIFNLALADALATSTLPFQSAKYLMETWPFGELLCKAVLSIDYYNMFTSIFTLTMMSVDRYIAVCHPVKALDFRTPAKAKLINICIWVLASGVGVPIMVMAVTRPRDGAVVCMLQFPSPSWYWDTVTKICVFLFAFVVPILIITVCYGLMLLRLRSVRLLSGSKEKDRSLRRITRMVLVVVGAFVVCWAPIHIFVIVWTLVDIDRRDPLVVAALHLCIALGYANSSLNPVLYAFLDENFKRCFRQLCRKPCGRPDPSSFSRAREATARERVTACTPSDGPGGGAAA

Hek293/MC4R/CCK2R cells = assay: Cell fluorescence imaging of Cy5 labeled ligand binding and internalization; format: cell-based, human
In short: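 Live stable Hek293/MC4R/CCK2R cells on coverslips were held in a 37°C stage chamber. Cells were incubated with 0.8 nM Cy5-tagged heterobivalent ligand (15 sec, or 3 min in the legend) and rinsed with ligand-free medium. Images were taken immediately and 7 min later by CCD camera, with Cy5 excitation at 640 nm (20 nm bandpass) and emission at 690 nm (30 nm filter).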

[2] = system: Hek293 cells expressing MC4R and/or CCK2R; assay: Cytotoxicity, celltiter-Glo luminescent cell viability assay; format: cell-based, human; details: 1 μM, dual receptor expressing (target) cells, 24 and 48 h

CC1(C)SSC[C@@H](C(=O)N[C@@H](Cc2ccccc2)C(=O)N[C@@H](CCCCNC(=O)CN(CCN(CCN(CC(=O)O)CC(=O)O)CC(=O)O)CC(=O)O)C(N)=O)NC(=O)[C@H](Cc2ccccc2)NC(=O)CNC(=O)[C@@H]1NC(=O)[C@@H](N)Cc1ccc(O)cc1 [Eu-DPLCE, H-Tyr-c[DPen-Gly-Phe-Cys]-Phe-Lys(Eu-(DTPA))-NH2] (H-Y[dPen]GFCFK(DTPA)-NH2; disulfide 2-5)
Bmax [1]: 24,000 ± 2,000 AFU

Ac-MSH7-PEGO-[Pro-Gly]3-Lys(Cy5)-PEGO-CCK6-NH2
internalization of receptor/ligand complex (Hek293/MC4R/CCK2R cells; by 10 minutes, no significant loss of ligand on adding CCK ligand 50 μM): substantially internalized | binding to the cell surface (Cy5 fluorescence) (Hek293/MC4R/CCK2R cells; immediately following incubation, 15 sec with 0.8 nM): significant binding to the cell surface

cholecystokinin-8 [CCK]
cell viability [2]: reduced viability; also recorded: toxicity
